PAFAH1B3 FP inh – blocks human PAF acetylhydrolase 1B catalytic subunit 3; recombinant PAFAH1B3, FP-rhodamine probe, fluorescence polarization; inhibition, % at 3.39 µM; 0.28% of 340,000 active;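 active means inhibition above the screen-wide average of all tested compounds plus 3 SD, cut at about 25% in these data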;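 further: 0% = enzyme with DMSO only and 100% = wells lacking PAFAH1B3 protein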
Target sequence (Q15102 whole entry, looked up): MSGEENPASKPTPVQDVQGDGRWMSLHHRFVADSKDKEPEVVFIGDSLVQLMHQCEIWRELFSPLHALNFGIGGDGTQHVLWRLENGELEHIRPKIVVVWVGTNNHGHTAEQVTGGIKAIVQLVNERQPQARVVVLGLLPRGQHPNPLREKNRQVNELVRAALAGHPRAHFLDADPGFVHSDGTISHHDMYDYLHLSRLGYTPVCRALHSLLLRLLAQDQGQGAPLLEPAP
pPAFAH inh – pPAFAH (human) enzyme inhibition; Q13093; AID 463082; recombinant pPAFAH, FP-rhodamine probe fluorescence polarization; inhibition, % at 3.39 µM; 1.5% of 330,000 active;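 active means inhibition above the mean inhibition across the screen plus 3 SD, cut at about 25% in these data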;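 further: inhibitors block binding of the rhodamine activity-based probe so polarization drops; 0% = enzyme with DMSO and 100% = wells lacking pPAFAH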
PAFAH2 inh – inhibitors of human PAFAH2; Q99487; recombinant PAFAH2, FP-rhodamine activity probe, fluorescence polarization; inhibition, % at 3.39 µM; 0.99% of 340,000 active;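 active means inhibition above the mean over all tested compounds plus 3 SD, cut at about 30% in these data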;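 further: inhibitors block probe labeling of enzyme so polarization drops; 0% = enzyme with DMSO and 100% = wells lacking PAFAH2 protein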
PAFAH1B2 FP inh – blocks human PAF acetylhydrolase 1b catalytic subunit 2 | AID 492953 | P68402 | 1.2% of 340,000 active | inhibition, % at 3.39 µM | recombinant PAFAH1B2, FP-rhodamine activity probe, fluorescence polarization;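 active means inhibition above the mean of all tested compounds plus 3 SD, cut at about 24% in these data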;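 further: 0% = enzyme with DMSO and 100% = wells lacking PAFAH1B2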
ASAP1 inh – ASAP1 ArfGAP inhibition | Q9ULH1 | ASAP1-stimulated ARF1 GTP hydrolysis, GDP FP detection | inhibition, % at 16.5 µM | 0.19% of 360,000 active; in the data active means inhibition above about 25%;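 further: 0% = vehicle with enzyme and substrate and 100% = no enzyme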
ARFGAP1 inh – rat ARFGAP1 inhibition. Q62848. Arfgap1-stimulated ARF1 GTP hydrolysis, GDP FP detection. inhibition, % at 16.5 µM. 0.26% of 360,000 active. AID 651572;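 active means inhibition above a per-plate limit, mean inhibition of low control wells plus 3 SD, cut at about 25% in these data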;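 further: 0% = DMSO wells with enzyme and 100% = wells lacking Arfgap1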
Target sequence (Q62848 1-136 limits assumed): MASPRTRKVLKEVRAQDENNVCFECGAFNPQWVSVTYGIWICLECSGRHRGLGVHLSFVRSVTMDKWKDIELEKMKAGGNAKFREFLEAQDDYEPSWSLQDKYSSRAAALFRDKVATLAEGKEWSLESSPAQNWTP
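Material: rat Arfgap1 catalytic domain, aa 1-136; also added: human ARF1(Δ1-17)-GTP substrate; compound dosing: one concentration, 16.5 µM, DMSO 1.26%; incubation: GTP hydrolysis reaction 2 h at 25 °C; measured by: Tracer-displacement fluorescence polarization with EDTA stop, 620/688 nm; evaluation: % inhibition from polarization; repeats: one replicate per compound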
PAFAH2 confirm – PAFAH2 (human) inhibition, confirmed; shares compounds with PAFAH2 inh; recombinant PAFAH2, FP-rhodamine activity probe, fluorescence polarization; inhibition, % at 3.39 µM; 65% of 2,300 active;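 active means mean inhibition over three repeats above a set limit taken from the earlier primary screen, cut at about 30% in these data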;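 further: inhibitor blocks binding of rhodamine activity probe so polarization falls; 0% = enzyme with DMSO and 100% = wells lacking PAFAH2 protein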
* = called active by the depositor. A selection: hits, their analogues and other compounds. The true share with any hit is near 2.7%.

`CCCCCCCCN1C(=O)[C@H](CC(=O)N2CCN(C(=O)C3CC3)CC2)C[C@@]2(C(=O)OC)CCCCC=C12` gave ASAP1 inh 10.6 and ARFGAP1 inh -4.0.
For CCOc1ccccc1-n1nnnc1SCC(=O)N1CCCC1=O the results were PAFAH1B3 FP inh 16.8, pPAFAH inh 0.3, PAFAH2 inh 65.9*, PAFAH1B2 FP inh 1.6, ASAP1 inh 2.3, ARFGAP1 inh 2.5 and PAFAH2 confirm 55.7*.
Cc1ccc(-c2noc(CCC(=O)Nc3cccc(C(=O)NC4CC4)c3)n2)cc1 was read as ASAP1 inh -3.0 and ARFGAP1 inh -3.8.
`CCOc1ccc(C(=O)N[C@H](C(=O)Nc2cccc(S(=O)(=O)N3CCOCC3)c2)C(C)C)cc1` gave PAFAH1B3 FP inh 2.9, PAFAH2 inh 2.5, PAFAH1B2 FP inh 3.6, ASAP1 inh -3.9 and ARFGAP1 inh -6.6.
O=c1oc(-c2cccc(Cl)c2)nc2c1cnn2-c1ccccc1 was read as PAFAH1B3 FP inh 5.8, pPAFAH inh 19.9, PAFAH2 inh 69.6*, PAFAH1B2 FP inh -3.3, ASAP1 inh -4.7, ARFGAP1 inh 1.3 and PAFAH2 confirm 51.9*.
For COc1cccc(/C=C/C(=O)OCC(=O)NCC2CCCO2)c1OC (stereo not drawn) the results were PAFAH1B3 FP inh 2.5, pPAFAH inh 4.7, PAFAH2 inh 50.7*, PAFAH1B2 FP inh 1.4, ASAP1 inh -6.1, ARFGAP1 inh 4.5 and PAFAH2 confirm 35.3*.
COc1cc(C(=O)OCC(=O)NC2CCCCCC2)ccc1OCC(C)C was read as PAFAH1B3 FP inh 3.6, pPAFAH inh 16.1, PAFAH2 inh 88.1*, PAFAH1B2 FP inh 6.8, ASAP1 inh -3.7, ARFGAP1 inh -8.4 and PAFAH2 confirm 82.8*.
Screening COc1ccc(C(=O)OCC(=O)NC(Cc2ccccc2)C(C)=O)cc1S(=O)(=O)N1CCCC1 (stereo not drawn) returned PAFAH1B3 FP inh 2.9, PAFAH2 inh 35.4*, PAFAH1B2 FP inh 1.4, ASAP1 inh 8.2, ARFGAP1 inh 5.3 and PAFAH2 confirm 32.1*.
`COc1cc(/C=C/C(=O)OCC(=O)NCc2ccco2)ccc1O` gave PAFAH1B3 FP inh 4.0, pPAFAH inh 6.2, PAFAH2 inh 65.9*, PAFAH1B2 FP inh 4.1, ASAP1 inh -6.0, ARFGAP1 inh 1.0 and PAFAH2 confirm 45.5*.
For O=C(COC(=O)c1c[nH]c(=O)[nH]c1=O)Nc1cccc([N+](=O)[O-])c1 the results were PAFAH1B3 FP inh 8.5, pPAFAH inh -1.2, PAFAH2 inh 30.8*, PAFAH1B2 FP inh 2.2, ASAP1 inh -1.3, ARFGAP1 inh -12.5 and PAFAH2 confirm 22.9.
Screening COC(=O)[C@]12CCCCC=C1N(Cc1ccc3c(c1)OCO3)C(=O)[C@H](CC(=O)NCc1ccc(C)o1)C2 returned ASAP1 inh -1.9 and ARFGAP1 inh 1.9.
Screening O=C(COC(=O)/C=C/c1cccs1)Nc1ccc2ccccc2c1 returned PAFAH1B3 FP inh -1.5, pPAFAH inh 5.6, PAFAH2 inh 56.4*, PAFAH1B2 FP inh 4.4, ASAP1 inh 10.1, ARFGAP1 inh 1.9 and PAFAH2 confirm 50.5*.
For O=C(ON=C1CCN(S(=O)(=O)c2ccccc2)CC1)c1cccc(Cl)c1 the results were PAFAH1B3 FP inh 9.3, pPAFAH inh 12.5, PAFAH2 inh 82.4*, PAFAH1B2 FP inh 16.5, ASAP1 inh 11.5, ARFGAP1 inh -1.9 and PAFAH2 confirm 79.4*.
`COC(=O)c1ccc(NC(=O)C2CCN(C(=O)c3cc(OC)c(OC)c(OC)c3)CC2)cc1` gave PAFAH1B3 FP inh 4.3, pPAFAH inh 0.8, PAFAH2 inh -4.0, PAFAH1B2 FP inh 2.7, ASAP1 inh -14.6 and ARFGAP1 inh -8.8.
`COc1cc(/C=C/C(=O)OCC(=O)NCc2cccs2)ccc1OC(F)F` gave PAFAH1B3 FP inh 3.3, pPAFAH inh 5.8, PAFAH2 inh 32.9*, PAFAH1B2 FP inh -1.0, ASAP1 inh 1.2, ARFGAP1 inh 6.7 and PAFAH2 confirm 51.0*.
